Screening data as filed in PubChem BioAssay.
HNF4A DNA FP = change in binding of human HNF4 alpha to DNA. 0.3% of 360,000 active. activity change, % at 10 µM. P41235. HNF4a-FITC DNA binding, fluorescence polarization, 1 h. AID 1224865; in the data active = activity change above about 30%, passing the limit was not always enough
NadD block = NadD (S. aureus) enzyme inhibition | purified NadD enzyme, colorimetric absorbance read-out | inhibition, % at 20 µM | 0.78% of 360,000 active; in the data active = inhibition above about 26%
CSN deneddyl inh = CSN deneddylation inhibition | Q92905 | Purified CSN, SCF-Nedd8-OG deneddylation, fluorescence polarization | inhibition, % at 12.5 µM | 0.38% of 360,000 active;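 active = pattern-corrected inhibition above about 35%, with an unprinted fluorescence ratio check between 0.5 and 1.5, limit read from the data, passing the limit was not always enough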
Target sequence (Q92905 whole entry, looked up, one chain of several): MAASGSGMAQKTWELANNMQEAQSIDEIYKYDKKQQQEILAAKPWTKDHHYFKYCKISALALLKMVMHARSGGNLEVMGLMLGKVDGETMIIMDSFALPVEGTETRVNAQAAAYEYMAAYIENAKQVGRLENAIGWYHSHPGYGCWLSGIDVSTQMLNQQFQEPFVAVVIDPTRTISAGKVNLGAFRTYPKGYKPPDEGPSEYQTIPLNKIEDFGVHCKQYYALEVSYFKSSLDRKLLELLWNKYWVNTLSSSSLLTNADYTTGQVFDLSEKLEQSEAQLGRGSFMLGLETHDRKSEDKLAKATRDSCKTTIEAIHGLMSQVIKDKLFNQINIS
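Assay system: purified human Csn5 enzyme expressed in HEK293T cells; Input: 0.24 nM Csn5 enzyme, final concentration; Reagent: 10 nM SCFSkp2-Nedd8OG; Compound dosing: 12.5 µM single point; Times: reaction 90 min, room temperature; Technique: fluorescence polarization readout.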
Rpn11 inh = inhibitors of human proteasome Rpn11; inhibition, % at 20 µM; 0.59% of 360,000 active; AID 588493; O00487; human 26S proteasome, Ub4-pepOG fluorescence polarization; 20S core pre-blocked with epoxomicin;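 active = inhibition at 20 µM, scaled to each plate's controls, above about 33%, limit read from the data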
PP1 counter = counter-screen for PP5 inhibitors: inhibitors of human PP1-alpha | P62136 | purified PP1alpha, OMFP fluorescence | inhibition, % at 6.7 µM | 0.9% of 320,000 active | AID 2235;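 active = inhibition above the mean inhibition of all tested compounds plus 3 SD, computed separately for each screening campaign, cut at about 15% in these data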
TPT1 inhibitor = C. albicans TPT1 enzyme inhibition; recombinant caTPT1, FP RNA substrate dephosphorylation; inhibition, % at 5 µM; 0.81% of 300,000 active; AID 1962;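 active = inhibition above the mean of all tested compounds plus 3 SD, set per screening campaign, cut at about 24% in these data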
TPT1 inh confirm = TPT1 (C. albicans) inhibition, confirmation | shares compounds with TPT1 inhibitor | recombinant caTPT1, fluorescence polarization, RNase T1 coupled | inhibition, % at 5 µM | 74% of 2,400 active;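 active = inhibition above the primary screen limit, the mean inhibition of all tested compounds plus 3 SD, cut at about 25% in these data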
RNase T1 inh = blocks Aspergillus oryzae RNase T1, a TPT1 counter-screen; 83% of 2,400 active; RNase T1 cleavage, fluorescence polarization, 1536-well; shares compounds with TPT1 inhibitor; inhibition, % at 5 µM;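 active = inhibition above the solvent-only control well mean plus 3 SD, limit set per screening run, cut at about 23% in these data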;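 note: inhibitors block cleavage so intact labeled substrate keeps polarization high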
Target sequence (P00651 whole entry, looked up): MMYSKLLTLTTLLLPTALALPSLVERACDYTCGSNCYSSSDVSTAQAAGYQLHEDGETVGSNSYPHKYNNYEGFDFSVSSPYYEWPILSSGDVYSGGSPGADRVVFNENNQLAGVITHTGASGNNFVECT
Each line names hits and unclear results; the compound was inactive in the other large screens (follow-up assays come after a bar, where shown); ! = not active in a repeat. Only some compounds are listed: those with a hit (about 2.7% of all), similar ones and a draw of the others.

Cc1ccc(CNC(=O)C2CC(=O)N(c3ccc(OCC(=O)N4CCCC4)cc3)C2)cc1 (centres undefined)	TPT1 inhibitor 31 | TPT1 inh confirm inactive | RNase T1 inh inactive
COC(=O)Cn1c(=O)c(=O)n(CC(=O)OC)c2ccccc21	none
CCSc1ccc([C@@H]2[C@H]3C(=O)N(CC)C(=O)[C@H]3[C@]3(C(=O)OC)CCCCN23)cc1	TPT1 inhibitor 24 | TPT1 inh confirm 39 | RNase T1 inh 49
O=c1c2c([N+](=O)[O-])cc([N+](=O)[O-])cc2sn1Cc1ccccc1	none
COc1cc(/C=C(\C#N)c2[nH]nc(N)c2C#N)cc(OC)c1O	TPT1 inhibitor 25 | TPT1 inh confirm 33 | RNase T1 inh 37
CCN1CCc2c(sc(NC(=S)NC(=O)c3ccc(Cl)cc3)c2C(N)=O)C1	TPT1 inhibitor 27 (not shown: Rpn11 inh) | TPT1 inh confirm 30 | RNase T1 inh 36
O=C1c2ccccc2C(=O)N1C/C=C/c1ccccc1	none
CC(C)C1Cc2c(C#N)c(N)sc(=S)c2CO1 (centres undefined)	none
COc1cc(/C=N/Nc2nnc3c(n2)[nH]c2ccccc23)ccc1O	none
Cc1ccc(NC(=O)CN(C)S(=O)(=O)c2cnc[nH]2)c(C)c1	none
CC(=O)Nc1ccc(C(=O)NCC2CCCCC2)cc1	none
O=C(O)c1cc(O)c2c(c1)[C@@H]([C@H]1c3cc(C(=O)O)cc(O)c3C(=O)c3c(O[C@@H]4O[C@H](CO)[C@@H](O)[C@H](O)[C@H]4O)cccc31)c1cccc(OC3O[C@H](CO)[C@@H](O)[C@H](O)[C@H]3O)c1C2=O (some centres undefined)	PP1 counter 87, TPT1 inhibitor 77 | TPT1 inh confirm 84 | RNase T1 inh inactive
CCC(C(=O)NC1CCCC1)n1c(-c2ccncc2)nc2ccccc21 (centres undefined)	none (no result: NadD block, Rpn11 inh, PP1 counter, TPT1 inhibitor)
CCC(=O)N1CCN(c2ccccc2NC(=S)NC(=O)c2cccc([N+](=O)[O-])c2)CC1	TPT1 inhibitor 39 | TPT1 inh confirm inactive | RNase T1 inh inactive
CCOC(=O)c1sc2nc(C)nc(SCC(=O)NC(C)CCc3ccccc3)c2c1C (centres undefined)	TPT1 inhibitor 25 | TPT1 inh confirm 41 | RNase T1 inh 51
CN1CCc2c(sc3nc(SCC(N)=O)n(-c4ccc(Cl)cc4)c(=O)c23)C1	HNF4A DNA FP 43, Rpn11 inh 81, TPT1 inhibitor 86 | TPT1 inh confirm 64 | RNase T1 inh 78
NS(=O)(=O)c1ccc(NC(=O)c2cc(-c3cc(Cl)ccc3O)n[nH]2)cc1	none (no result: PP1 counter, TPT1 inhibitor)
CCCC1=[N+](CC(=O)c2ccc(C)cc2)CCn2cccc21	TPT1 inhibitor 62 | TPT1 inh confirm inactive | RNase T1 inh inactive
COc1cc(/C=C/C(=O)C2C(=O)C=C(C)OC2=O)cc(OC)c1O (centres undefined)	TPT1 inhibitor 37 | TPT1 inh confirm inactive | RNase T1 inh 28
COC(=O)CC/C(O)=C1\C(=O)CC(C)(C)CC1=NCc1nc2ccccc2[nH]1	TPT1 inhibitor 34 | TPT1 inh confirm inactive | RNase T1 inh inactive
Cn1cccc1CC(=O)N/N=C/c1cccc2ccccc12	TPT1 inhibitor 33 | TPT1 inh confirm inactive | RNase T1 inh 30
CN(C)c1ccc(/C=C2\SC(=O)N(CCc3nnc(N)s3)C2=O)cc1	HNF4A DNA FP 97, TPT1 inhibitor 100 (not shown: Rpn11 inh) | TPT1 inh confirm 92 | RNase T1 inh 102
CC(C)N1CCc2c(sc(N)c2C#N)C1	TPT1 inhibitor 30 | TPT1 inh confirm 42 | RNase T1 inh 48
CCOC(=O)c1c(NC(=S)Nc2ccccc2)sc2c1CCN(CCc1ccccc1)C2	TPT1 inhibitor 120 (no result: HNF4A DNA FP, NadD block, CSN deneddyl inh, Rpn11 inh) | TPT1 inh confirm 114 | RNase T1 inh 113
CCOc1cc(/C=C2\CN(C)C/C(=C\c3ccc(O)c(OCC)c3)C2=O)ccc1O	none
CCCCn1nnnc1C(c1cc2ccccc2o1)N1CCN(C(=O)OC(C)(C)C)CC1 (centres undefined)	none (no result: Rpn11 inh, PP1 counter, TPT1 inhibitor)
COc1cc(/C=C2\C(=N)N3N=C(S(C)(=O)=O)SC3=NC2=O)ccc1OCCOc1ccc(C)cc1	NadD block 33.4
O=C(Nc1ccccc1)NC1CCN(Cc2ccccc2)CC1	TPT1 inhibitor 30 | TPT1 inh confirm inactive | RNase T1 inh inactive
O=C(N/N=C\c1c(O)ccc2ccccc12)c1ccc(Cn2cccn2)o1	TPT1 inhibitor 40 (not shown: Rpn11 inh) | TPT1 inh confirm 45 | RNase T1 inh 49
COc1ccccc1-c1cnc(C(O)c2c(C)cc(C)cc2C)[nH]1 (centres undefined)	none (no result: PP1 counter, TPT1 inhibitor)
COc1ccc(-n2c(O)c(/C=N/NS(=O)(=O)c3ccc(C)c([N+](=O)[O-])c3)c3ccccc3c2=O)cc1OC	TPT1 inhibitor 100 (not shown: Rpn11 inh) | TPT1 inh confirm 114 | RNase T1 inh 113
O=C(Nc1nnc(C2=COCCO2)o1)c1ccc(S(=O)(=O)N2CCCC2)cc1	none
CCOC(=O)c1[nH]c(=O)[nH]c1CNc1ccccc1C#N	none
CCCCCNC(=O)C(c1cccc2ccccc12)n1c(=O)c(-c2ccco2)nc2ccccc21 (centres undefined)	HNF4A DNA FP 39.7 (no result: NadD block, Rpn11 inh, PP1 counter, TPT1 inhibitor)
CCN1CCN(Cc2ccc(NC(=O)c3ccc(C)c(/C=C/c4cnc(Nc5cc(N6CCNCC6)nc(C)n5)cn4)c3)cc2C(F)(F)F)CC1	CSN deneddyl inh 57!, TPT1 inhibitor 78 (not shown: Rpn11 inh) | TPT1 inh confirm 83 | RNase T1 inh 87
Cc1cccc(C)c1-n1c(C)nn(-c2ncc(C(F)(F)F)cc2Cl)c1=O	none
O=C(Cc1ccccc1)Nn1c(O)c(/C=C2\C=Nc3ccccc32)sc1=S	HNF4A DNA FP 53, TPT1 inhibitor 139 | TPT1 inh confirm 94 | RNase T1 inh 105
CCOc1cccc(CN2CCC(Oc3ccc(C(=O)NCc4ccccn4)cc3)CC2)c1	none
N#Cc1c(Sc2ncc(C(F)(F)F)cc2Cl)nsc1C/C=N\OCc1c(F)cccc1Cl	TPT1 inhibitor 36 (not shown: Rpn11 inh) | TPT1 inh confirm inactive | RNase T1 inh 33
CCN1CCN(c2cc(N3CCN(C(=O)c4ccco4)CC3)c3c4c(onc24)-c2ccccc2C3=O)CC1	NadD block 45, TPT1 inhibitor 40 | TPT1 inh confirm 43 | RNase T1 inh inactive
N#CC1(C#N)CC(C=O)=C(N)C1(C#N)CC(=O)c1ccc(F)cc1 (centres undefined)	TPT1 inhibitor 57 | TPT1 inh confirm 32 | RNase T1 inh 42
CCN1CCN(Cc2ccc(NC(=O)c3ccc(C)c(NC(=O)C[C@@H]4NC(=O)[C@H](Cc5ccccc5)NC4=O)c3)cc2C(F)(F)F)CC1	none
O=C(c1ccc(N2CCCC2=O)cc1)N1CCOCC1	TPT1 inhibitor 65 | TPT1 inh confirm inactive | RNase T1 inh inactive
CC(=O)Nc1cccc(C(=O)/C=C/c2ccc(N(C)C)cc2)c1	HNF4A DNA FP 83, TPT1 inhibitor 103 (not shown: Rpn11 inh) | TPT1 inh confirm 100 | RNase T1 inh 99
COc1ccc(OCC(=O)Nc2ccc3oc(-c4ccncc4)nc3c2)cc1	none
Brc1ccc(-c2nc3ncccn3c2Nc2ccc3c(c2)OCCO3)o1	none
Cc1ccc(S(=O)(=O)N/N=C/c2ccc(O)cc2O)cc1[N+](=O)[O-]	none
O=C(NN=Cc1ccc(O)cc1)c1ccccc1NS(=O)(=O)c1cccs1	none (no result: PP1 counter, TPT1 inhibitor)
